Columns and labels:
Conditions in all cases: stereoisomer not certain
[1] = target: T1, OR10S1 (Homo sapiens) (UniProt Q8NGN2)
T1 sequence (whole entry): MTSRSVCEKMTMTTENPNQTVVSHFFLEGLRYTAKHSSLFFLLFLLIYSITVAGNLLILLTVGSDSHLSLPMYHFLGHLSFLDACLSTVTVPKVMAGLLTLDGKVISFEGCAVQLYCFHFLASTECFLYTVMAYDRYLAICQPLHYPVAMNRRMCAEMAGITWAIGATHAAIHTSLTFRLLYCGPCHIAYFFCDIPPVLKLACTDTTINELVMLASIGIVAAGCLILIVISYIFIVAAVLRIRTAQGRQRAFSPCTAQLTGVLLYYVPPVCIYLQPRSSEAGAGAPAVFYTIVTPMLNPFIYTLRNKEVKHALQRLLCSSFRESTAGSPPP
In short: (§1)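 Each receptor–molecule pair is labelled responsive or non-responsive (inactive) according to whether the original authors judged the measured signal statistically different from baseline. The data were taken from the main text and supplementary material of published papers and checked for typos and inconsistencies. Assay methods differed by source, with transient luciferase assays in mammalian cell lines being common.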

[2] = target: OR10Q1 (Homo sapiens) (UniProt Q8NGQ4)
In short: as §1

[3] = target: OR10R2 (Homo sapiens) (UniProt Q8NGX6)
In short: as §1

[4] = target: OR10T2 (Homo sapiens) (UniProt Q8NGX3)
In short: as §1

[5] = target: OR10V1 (Homo sapiens) (UniProt Q8NGI7)
In short: as §1

[6] = target: OR10W1 (Homo sapiens) (UniProt Q8NGF6)
In short: as §1

[7] = target: OR10X1 (Homo sapiens) (UniProt Q8NGY0)
In short: as §1

[8] = target: OR10Z1 (Homo sapiens) (UniProt Q8NGY1)
In short: as §1

[9] = target: OR11A1 (Homo sapiens) (UniProt Q9GZK7)
In short: as §1

[10] = target: OR11G2 (Homo sapiens) (UniProt Q8NGC1)
In short: as §1

[11] = target: OR11H1 (Homo sapiens) (UniProt Q8NG94)
In short: as §1

[12] = target: OR11H12 (Homo sapiens) (UniProt B2RN74)
In short: as §1

[13] = target: OR11H2 (Homo sapiens) (UniProt Q8NH07)
In short: as §1

[14] = target: OR11H4 (Homo sapiens) (UniProt Q8NGC9)
In short: as §1

[15] = target: OR11H6 (Homo sapiens) (UniProt Q8NGC7)
In short: as §1

[16] = target: OR11H7 (Homo sapiens) (UniProt Q8NGC8)
In short: as §1

[17] = target: OR11L1 (Homo sapiens) (UniProt Q8NGX0)
In short: as §1

[18] = target: OR12D1 (Homo sapiens) (UniProt P0DN82)
In short: as §1

[19] = target: OR12D2 (Homo sapiens) (UniProt P58182)
In short: as §1

[20] = target: OR12D3 (Homo sapiens) (UniProt Q9UGF7)
In short: as §1

Measured: odorant receptor agonist call;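 also: active if original authors judged signal statistically different from baseline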

Chain of OR12D2 (Homo sapiens) (P58182 whole entry): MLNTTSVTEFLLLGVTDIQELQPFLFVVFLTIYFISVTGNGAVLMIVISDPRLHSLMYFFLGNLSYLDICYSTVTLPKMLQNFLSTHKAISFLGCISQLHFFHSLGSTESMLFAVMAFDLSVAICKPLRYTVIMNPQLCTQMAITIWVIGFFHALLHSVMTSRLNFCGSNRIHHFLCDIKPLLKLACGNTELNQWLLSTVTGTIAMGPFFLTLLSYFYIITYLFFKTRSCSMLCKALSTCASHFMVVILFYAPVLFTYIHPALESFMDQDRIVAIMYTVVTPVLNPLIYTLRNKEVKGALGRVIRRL
Chain of OR11G2 (Homo sapiens) (Q8NGC1 whole entry): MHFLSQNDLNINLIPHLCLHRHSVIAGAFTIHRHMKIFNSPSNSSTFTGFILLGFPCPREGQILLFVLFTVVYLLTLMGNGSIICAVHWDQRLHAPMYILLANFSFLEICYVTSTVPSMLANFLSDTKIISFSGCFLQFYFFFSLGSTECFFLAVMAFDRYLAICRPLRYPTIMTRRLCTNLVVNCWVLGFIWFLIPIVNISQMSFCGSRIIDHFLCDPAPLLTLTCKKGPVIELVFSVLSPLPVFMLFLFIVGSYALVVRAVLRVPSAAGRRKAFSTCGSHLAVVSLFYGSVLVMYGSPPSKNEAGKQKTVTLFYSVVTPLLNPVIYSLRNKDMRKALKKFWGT
Chain of OR10X1 (Homo sapiens) (Q8NGY0 whole entry): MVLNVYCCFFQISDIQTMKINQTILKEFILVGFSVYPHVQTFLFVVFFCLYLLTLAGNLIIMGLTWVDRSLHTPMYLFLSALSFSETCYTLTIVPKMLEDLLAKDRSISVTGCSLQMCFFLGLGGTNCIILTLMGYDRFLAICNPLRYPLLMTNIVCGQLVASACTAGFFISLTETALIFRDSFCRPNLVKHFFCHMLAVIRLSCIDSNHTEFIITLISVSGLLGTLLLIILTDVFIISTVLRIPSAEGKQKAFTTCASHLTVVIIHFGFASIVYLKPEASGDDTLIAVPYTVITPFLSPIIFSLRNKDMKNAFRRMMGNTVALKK
Chain of OR12D3 (Homo sapiens) (Q9UGF7 whole entry): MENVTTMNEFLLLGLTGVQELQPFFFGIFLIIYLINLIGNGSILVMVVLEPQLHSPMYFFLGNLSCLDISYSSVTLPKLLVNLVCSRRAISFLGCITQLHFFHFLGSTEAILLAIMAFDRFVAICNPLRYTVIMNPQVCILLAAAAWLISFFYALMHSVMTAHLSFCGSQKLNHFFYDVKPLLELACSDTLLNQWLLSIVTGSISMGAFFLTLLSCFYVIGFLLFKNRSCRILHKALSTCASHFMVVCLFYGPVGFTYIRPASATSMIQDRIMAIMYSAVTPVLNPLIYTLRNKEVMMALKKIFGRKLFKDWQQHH
Chain of OR10V1 (Homo sapiens) (Q8NGI7 whole entry): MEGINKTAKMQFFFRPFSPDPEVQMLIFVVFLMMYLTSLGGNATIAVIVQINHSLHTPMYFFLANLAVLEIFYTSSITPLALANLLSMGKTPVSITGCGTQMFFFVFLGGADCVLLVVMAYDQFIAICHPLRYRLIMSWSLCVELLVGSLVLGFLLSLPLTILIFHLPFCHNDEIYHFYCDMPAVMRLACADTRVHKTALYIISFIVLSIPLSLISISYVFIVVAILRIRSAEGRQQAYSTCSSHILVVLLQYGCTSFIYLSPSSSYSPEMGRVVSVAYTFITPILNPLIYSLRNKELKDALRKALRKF
Chain of OR11H1 (Homo sapiens) (Q8NG94 whole entry): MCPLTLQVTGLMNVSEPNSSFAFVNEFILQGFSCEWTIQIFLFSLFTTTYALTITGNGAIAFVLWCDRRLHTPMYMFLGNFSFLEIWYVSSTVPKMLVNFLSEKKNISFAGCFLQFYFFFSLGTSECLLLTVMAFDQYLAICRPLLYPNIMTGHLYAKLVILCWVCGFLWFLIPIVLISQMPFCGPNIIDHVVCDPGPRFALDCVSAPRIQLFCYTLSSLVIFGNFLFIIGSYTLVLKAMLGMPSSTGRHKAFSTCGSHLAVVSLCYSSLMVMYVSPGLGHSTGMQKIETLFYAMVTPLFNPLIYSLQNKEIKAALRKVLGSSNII
Chain of OR10Q1 (Homo sapiens) (Q8NGQ4 whole entry): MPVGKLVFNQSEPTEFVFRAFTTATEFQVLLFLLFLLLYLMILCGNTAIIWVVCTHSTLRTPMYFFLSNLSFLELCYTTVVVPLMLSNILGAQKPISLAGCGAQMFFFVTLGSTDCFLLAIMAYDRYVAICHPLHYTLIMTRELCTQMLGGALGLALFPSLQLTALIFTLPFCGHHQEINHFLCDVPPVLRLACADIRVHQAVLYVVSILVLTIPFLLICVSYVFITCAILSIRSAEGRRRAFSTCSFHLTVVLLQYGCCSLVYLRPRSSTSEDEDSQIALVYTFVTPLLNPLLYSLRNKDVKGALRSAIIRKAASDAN
Chain of OR11H4 (Homo sapiens) (Q8NGC9 whole entry): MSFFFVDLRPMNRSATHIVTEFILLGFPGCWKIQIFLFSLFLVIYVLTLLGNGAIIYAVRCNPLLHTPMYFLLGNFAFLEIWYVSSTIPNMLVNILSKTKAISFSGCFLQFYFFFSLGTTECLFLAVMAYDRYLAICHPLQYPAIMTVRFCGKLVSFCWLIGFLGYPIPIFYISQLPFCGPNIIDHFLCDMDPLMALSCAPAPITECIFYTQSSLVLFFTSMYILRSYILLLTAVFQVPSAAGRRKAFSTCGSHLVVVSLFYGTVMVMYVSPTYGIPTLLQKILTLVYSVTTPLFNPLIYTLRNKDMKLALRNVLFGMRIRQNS
Chain of OR11H12 (Homo sapiens) (B2RN74 whole entry): as the sequence (Q8NG94 whole entry) above, with S33T, R68W, Y156C, M240V counted along it
Chain of OR11H2 (Homo sapiens) (Q8NH07 whole entry): as the sequence (Q8NG94 whole entry) above, with Q7H, T49I, M181K, R199L, M240V, S269P counted along it
Chain of OR10T2 (Homo sapiens) (Q8NGX3 whole entry): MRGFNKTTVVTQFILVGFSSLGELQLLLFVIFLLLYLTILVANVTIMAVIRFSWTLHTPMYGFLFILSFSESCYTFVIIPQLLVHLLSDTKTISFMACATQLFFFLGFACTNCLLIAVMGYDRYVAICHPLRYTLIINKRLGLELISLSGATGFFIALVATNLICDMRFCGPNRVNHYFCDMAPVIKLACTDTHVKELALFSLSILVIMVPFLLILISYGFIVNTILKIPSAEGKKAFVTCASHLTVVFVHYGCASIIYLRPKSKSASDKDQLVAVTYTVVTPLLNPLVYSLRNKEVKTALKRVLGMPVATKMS
Chain of OR10R2 (Homo sapiens) (Q8NGX6 whole entry): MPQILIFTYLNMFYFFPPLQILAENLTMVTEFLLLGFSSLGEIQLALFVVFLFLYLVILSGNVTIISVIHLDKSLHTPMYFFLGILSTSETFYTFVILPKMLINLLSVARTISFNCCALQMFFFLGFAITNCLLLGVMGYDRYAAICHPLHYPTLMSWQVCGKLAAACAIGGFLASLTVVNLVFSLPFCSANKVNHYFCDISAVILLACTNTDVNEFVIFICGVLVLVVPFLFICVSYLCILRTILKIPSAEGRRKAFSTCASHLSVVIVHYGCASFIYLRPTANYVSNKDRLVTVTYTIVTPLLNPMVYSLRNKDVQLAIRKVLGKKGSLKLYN
Chain of OR11H6 (Homo sapiens) (Q8NGC7 whole entry): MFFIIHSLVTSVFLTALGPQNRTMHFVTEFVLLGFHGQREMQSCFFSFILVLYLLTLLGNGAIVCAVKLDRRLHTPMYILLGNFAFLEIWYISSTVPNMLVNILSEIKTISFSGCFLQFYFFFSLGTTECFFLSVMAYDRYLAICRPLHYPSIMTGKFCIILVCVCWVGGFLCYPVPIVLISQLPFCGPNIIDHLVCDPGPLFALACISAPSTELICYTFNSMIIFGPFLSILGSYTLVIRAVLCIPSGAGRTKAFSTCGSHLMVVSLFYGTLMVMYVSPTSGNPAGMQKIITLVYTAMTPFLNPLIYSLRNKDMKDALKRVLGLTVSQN
Chain of OR11A1 (Homo sapiens) (Q9GZK7 whole entry): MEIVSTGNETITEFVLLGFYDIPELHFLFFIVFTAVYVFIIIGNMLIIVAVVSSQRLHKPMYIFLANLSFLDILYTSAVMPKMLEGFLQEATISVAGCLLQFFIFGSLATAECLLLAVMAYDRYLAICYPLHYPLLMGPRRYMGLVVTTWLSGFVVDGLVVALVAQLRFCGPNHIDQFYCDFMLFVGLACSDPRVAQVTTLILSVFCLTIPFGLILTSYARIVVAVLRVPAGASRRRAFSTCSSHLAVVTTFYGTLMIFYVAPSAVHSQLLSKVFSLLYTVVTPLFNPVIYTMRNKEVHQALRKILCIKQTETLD
Chain of OR10Z1 (Homo sapiens) (Q8NGY1 whole entry): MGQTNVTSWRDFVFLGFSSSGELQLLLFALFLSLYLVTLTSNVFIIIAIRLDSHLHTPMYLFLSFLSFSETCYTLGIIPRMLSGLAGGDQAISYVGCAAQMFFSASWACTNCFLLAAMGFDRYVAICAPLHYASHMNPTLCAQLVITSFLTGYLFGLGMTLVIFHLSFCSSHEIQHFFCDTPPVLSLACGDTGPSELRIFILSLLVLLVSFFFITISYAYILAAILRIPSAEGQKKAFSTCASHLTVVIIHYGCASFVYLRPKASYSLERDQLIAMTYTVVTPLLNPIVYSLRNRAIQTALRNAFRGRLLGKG
Chain of OR10W1 (Homo sapiens) (Q8NGF6 whole entry): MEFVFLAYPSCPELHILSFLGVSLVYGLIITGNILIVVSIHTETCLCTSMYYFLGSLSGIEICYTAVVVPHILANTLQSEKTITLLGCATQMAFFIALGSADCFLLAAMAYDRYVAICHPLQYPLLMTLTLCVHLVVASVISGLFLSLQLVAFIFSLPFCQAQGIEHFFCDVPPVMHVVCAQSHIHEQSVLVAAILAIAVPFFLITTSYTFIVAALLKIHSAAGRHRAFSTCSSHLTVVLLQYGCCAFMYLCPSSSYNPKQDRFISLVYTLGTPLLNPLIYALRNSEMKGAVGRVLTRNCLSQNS

Cc1cccc(C)c1
inactive: [1]

Cc1c([N+](=O)[O-])c(C)c([N+](=O)[O-])c(C(C)(C)C)c1[N+](=O)[O-]
inactive: all assays above

C=CCOC(=O)Cc1ccccc1
not listed: [16] | [18]
inactive: all other assays above

COc1ccc(C=O)cc1
inactive: [1]

Source: the M2OR odorant receptor database
